Data set [1] concerns the target Hydroxycarboxylic acid receptor 2 (Homo sapiens) (UniProt Q8TDS4). Nature of the data set: Displacement of [3H]niacin from human niacin receptor expressed in CHO-KI cells at 25 uM. Type of data set: cell-based. For orientation: Loss of bound radioactivity is the signal in a displacement assay; it reports binding, not function.
Data set [2] shares this target. Nature of the data set: Displacement of [3H]niacin from human niacin receptor expressed in CHO-KI cells in presence of human serum. Type of data set: cell-based. Put shortly: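 Membranes from CHO-K1 cells stably expressing the niacin receptor; [3H]niacin displacement titrated with and without added human serum (serum level not stated); the serum shift is given as fold change. Values are means of two independent titrations, with calculated standard errors below 15%.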

Data set [3] can be described thus: Clearance in mouse plasma. Type of data set: ADME, organism-based.
Data set [4] is described as follows: Half life in mouse plasma. Type of data set: ADME, organism-based.
Data set [5] can be described thus: Oral bioavailability in mouse plasma. Type of data set: ADME, organism-based.
Data set [6] in a line: Volume of distribution at steady state in mouse plasma. To be noted: read-out: Vdss. Format: ADME, organism-based.
Data set [7] is described as follows: Cmax in mouse plasma. Format: ADME, organism-based.
A short description of data set [8]: Clearance in rat plasma. Type of data set: ADME, organism-based.
A short description of data set [9]: Volume of distribution at steady state in rat plasma. Type of data set: ADME, organism-based. Conditions: read-out: Vdss.
Data set [10] is described as follows: Half life in rat plasma. Type of data set: ADME, organism-based.
The nature of data set [11]: Cmax in rat plasma. Type of data set: ADME, organism-based.
The nature of data set [12]: Oral bioavailability in rat plasma. Type of data set: ADME, organism-based.

Each structure is given as a SMILES string.

Data on 17 molecules can be found in ChEMBL document CHEMBL1155483, “Anthranilic acid replacements in a niacin receptor agonist” (Bioorg Med Chem Lett, 2010).

Hydroxycarboxylic acid receptor 2 (Homo sapiens), sequence (Q8TDS4 whole entry): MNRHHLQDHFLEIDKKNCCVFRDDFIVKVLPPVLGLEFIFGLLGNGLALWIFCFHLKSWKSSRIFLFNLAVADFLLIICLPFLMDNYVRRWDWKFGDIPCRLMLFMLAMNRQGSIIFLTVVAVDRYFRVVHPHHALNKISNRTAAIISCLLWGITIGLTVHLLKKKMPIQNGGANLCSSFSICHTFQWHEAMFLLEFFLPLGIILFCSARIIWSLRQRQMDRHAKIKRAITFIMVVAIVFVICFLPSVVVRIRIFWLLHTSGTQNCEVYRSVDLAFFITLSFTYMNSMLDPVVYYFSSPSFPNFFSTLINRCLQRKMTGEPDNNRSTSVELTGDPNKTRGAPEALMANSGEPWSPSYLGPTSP

By inhibition is commonly meant how much of the control response was suppressed. A higher inhibition goes with strong suppression. For `N#CC1CCC(NC(=O)CCc2ccc3cc(O)ccc3c2)=C(C(=O)O)C1` (stereo not drawn), the inhibition in data set [1] turned out to be 7%.
For the molecule `O=C(CCc1ccc2cc(O)ccc2c1)NC1=C(C(=O)O)CC(c2ccc(F)nc2)CC1` (stereo not drawn), in [2], the fold change (FC) turned out to be 90.
What is called clearance is the rate of elimination divided by the concentration. By half-life is commonly meant the time needed for the level to fall by half in the phase considered. By bioavailability is commonly meant the share of a dose that reaches the circulation, judged against a reference dose that is usually intravenous. What is called Cmax is the maximum level reached in the sampled fluid or tissue. As to `O=C(CCc1ccc(-c2ccc(O)cc2)cc1)Nc1ccccc1C(=O)O`, in [3], the clearance came to 8.7 mL/min/kg. The half-life in data set [4] was 2.4 h. Further, the bioavailability in data set [5] was determined as 35%. Besides, the Vd in [6] is 0.78 L/kg. This molecule gave a Cmax in [7] of 4 µM.
For the molecule `O=C(CCc1ccc2cc(O)ccc2c1)NC1=C(C(=O)O)CC(c2cc(F)cc(F)c2)CC1` (stereo not drawn), the fold change (FC) in data set [2] is over 400.
With `O=C(CCc1nc(-c2ccc(F)cn2)no1)NC1=C(C(=O)O)CCCC1`, the fold change (FC) in data set [2] is over 400.
Same read-out and setting: for `CCCC1CCC(NC(=O)CCc2ccc3cc(O)ccc3c2)=C(C(=O)O)C1` (stereo not drawn) the value was over 400.
In turn, `C[C@H]1CC(NC(=O)CCc2nc(-c3ccc(O)cn3)no2)=C(C(=O)O)C[C@H]1c1cccc(F)c1` returned a clearance in data set [3] of 5.6 mL/min/kg. In data set [4], this molecule had a half-life of 3.9 h. In addition, in data set [5], the bioavailability was 2%. Also, the Vd in data set [6] worked out at 0.76 L/kg. The same molecule displayed a Cmax in data set [7] of 0.3 µM.
In turn, `NC(Cc1nc(-c2ccc(F)cn2)no1)C(=O)NC1=C(C(=O)O)CCCC1` (stereo not drawn) showed a clearance in [3] of 0.5 mL/min/kg. For the same molecule, the half-life in data set [4] was 14 h. For the same molecule, the bioavailability in data set [5] was determined as 87%. Also, in [6], the Vd is 1.4 L/kg. The same molecule showed a Cmax in data set [7] of 16 µM. In addition, the fold change (FC) in data set [2] is over 400.
For `Cn1nccc1C1CCC(NC(=O)CCc2ccc3cc(O)ccc3c2)=C(C(=O)O)C1` (stereo not drawn), in [2], the fold change (FC) came to 200.
Same read-out and setting: for `O=C(CCc1ccc2cc(O)ccc2c1)NC1=C(C(=O)O)CC(c2ccccc2F)CC1` (stereo not drawn) the value was over 400.
In the case of `O=C(CCc1nc(-c2ccc(O)cn2)no1)NC1=C(C(=O)O)CCCC1`, in data set [3], the clearance was found to be 2 mL/min/kg. For the same molecule, in data set [4], the half-life was 1.3 h. Moreover, in data set [5], the bioavailability amounted to 13%. The Vd in [6] stood at 0.21 L/kg. The Cmax in data set [7] was found to be 3.9 µM.
`NC(Cc1nc(-c2ccc(F)cn2)no1)C(=O)NC1=C(C(=O)O)CC(c2cc(F)cc(F)c2)CC1` (stereo not drawn): the fold change (FC) in [2] was 30. Also, the clearance in data set [8] was 2.3 mL/min/kg. Besides, the Vd in [9] is 2.4 L/kg. In [10], the half-life was 4.8 h. For the same molecule, in data set [11], the concentration peaked (Cmax) at 3.8 µM. The molecule further came in with a bioavailability in data set [12] of 44%.
On to `O=C(CCc1nc(-c2ccc(F)cn2)no1)NC1=C(C(=O)O)CC(c2cc(F)cc(F)c2)CC1` (stereo not drawn), for which, in data set [2], the fold change (FC) was 30.
Same read-out and setting: for `Cn1cc(C2CCC(NC(=O)CCc3ccc4cc(O)ccc4c3)=C(C(=O)O)C2)cn1` (stereo not drawn) the value was over 400; for `O=C(CCc1ccc2cc(O)ccc2c1)NC1=C(C(=O)O)CC(c2cccc(F)c2)CC1` (stereo not drawn), over 400.
In the case of `O=C(CCc1ccc(-c2ccc(O)cc2)cc1)NC1=C(C(=O)O)CC(c2cccnc2F)CC1` (stereo not drawn), the clearance in data set [3] turned out to be 5.4 mL/min/kg. For the same molecule, in [4], the half-life was 1.8 h. This molecule showed a bioavailability in data set [5] of 12%. Also, in data set [6], the Vd was 0.42 L/kg. Besides, in data set [7], the Cmax was 1.2 µM.
As for `O=C(CCc1ccc2cc(O)ccc2c1)NC1=C(C(=O)O)CC(c2cccnc2F)CC1` (stereo not drawn), the fold change (FC) in data set [2] amounted to 100.
